Measured values as given in PubChem BioAssay AID686992 (Broad Institute, 2013).
Screen size: about 260,000 compounds; about 960 (0.37%) were called active. For the sample, actives were picked, then their nearest neighbours and some compounds at random. Values without a mark were called inactive.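 How the source made its calls: active means mean E-selectin-positive cell signal at least 10% of the positive control, reached in at least 60% of replicates, without over 20% cell loss; inconclusive means no rule given, readout overlaps actives, possibly toxicity-flagged; inactive means the rest, including those meeting only one limit.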

Target: E-selectin (Homo sapiens) (UniProt P16581)
Sequence (P16581 whole entry, looked up): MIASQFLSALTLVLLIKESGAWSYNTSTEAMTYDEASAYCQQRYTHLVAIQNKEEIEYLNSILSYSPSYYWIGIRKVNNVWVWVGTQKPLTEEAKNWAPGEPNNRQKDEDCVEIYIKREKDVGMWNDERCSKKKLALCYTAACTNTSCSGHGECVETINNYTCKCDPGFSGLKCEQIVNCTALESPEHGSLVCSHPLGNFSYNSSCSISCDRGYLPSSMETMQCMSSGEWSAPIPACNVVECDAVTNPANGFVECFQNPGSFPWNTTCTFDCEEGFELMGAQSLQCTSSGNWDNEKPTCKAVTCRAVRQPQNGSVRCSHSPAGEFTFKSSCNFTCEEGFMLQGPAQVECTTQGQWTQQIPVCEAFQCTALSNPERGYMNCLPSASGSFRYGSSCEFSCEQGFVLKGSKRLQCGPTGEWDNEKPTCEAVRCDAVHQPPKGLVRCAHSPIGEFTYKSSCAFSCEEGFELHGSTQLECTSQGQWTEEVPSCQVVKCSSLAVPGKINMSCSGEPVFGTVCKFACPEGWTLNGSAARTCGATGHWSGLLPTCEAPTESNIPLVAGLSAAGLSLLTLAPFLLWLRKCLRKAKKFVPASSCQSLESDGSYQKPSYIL
Assay: inducers of endothelial E-selectin expression – imaging, HUVEC, immunofluorescence imaging, single point, primary screen (AID 686992);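 further: signal is the percent of cells scored E-selectin positive by PE staining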
Details: at 7.58 µM, stronger effect = higher value, normalized: neutral wells 0, TNF-alpha wells 100
Method in brief: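 Assay system: HUVEC, human umbilical vein endothelial cells / Amount: 3,000 HUVEC/well / Controls: TNF-alpha positive control, DMSO neutral control / Compound dosing: single concentration / Medium: EGM-2 over gelatin coat / Evaluation: percent E-selectin-positive cells / Signal: immunofluorescence imaging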

SMILES | activation
CN[C@H]1C[C@H]2c3cc(Oc4ccccc4C)ccc3CCN2C(=O)[C@H]1[C@H](C)O | -1.54%
O=Cc1cn(-c2ccccc2)nc1-c1ccccn1 | 31.7% (active)
COc1ccc(N2CCN(C(=O)c3ccccc3NC(=O)C3=C(C)OCCS3)CC2)cc1 | 54.3% (active)
Cc1ccc(C(=O)NCC(=O)NCc2cc(=O)n(C)c(=O)n2C)cc1 | 0.0495%
CCc1ccc(N2CC(C(=O)Nc3ccc(S(=O)(=O)Nc4nccs4)cc3)CC2=O)cc1 (stereo not drawn) | 0.004%
CC1COc2ccccc2N1S(=O)(=O)c1ccccc1 (stereo not drawn) | 0.485%
Cn1cnc(S(=O)(=O)N2C[C@@H](O)COC[C@H]3O[C@@H](CC(=O)NCc4ccc(F)cc4)CC[C@@H]32)c1 | -0.0625%
C[C@@H]1CN([C@H](C)CO)C(=O)c2c(c3ccccc3n2C)-c2ccccc2CO[C@@H]1CN(C)Cc1ccc(F)cc1 | -0.183%
COC(=O)N1Cc2ccnnc2CC1c1ccccc1Br (stereo not drawn) | -0.184%
C[C@H](CO)N1C[C@H](C)[C@@H](CN(C)C(=O)Nc2cccc3ccccc23)Oc2c(NS(=O)(=O)c3ccccc3)cccc2C1=O | -0.43%
C/C=C/c1cnc2c(c1)C(=O)N([C@@H](C)CO)C[C@H](C)[C@@H](CN(C)C(=O)C1CC1)O2 | 0.382%
COc1ccc(C(=O)Nc2ccccc2C(=O)N2CCN(c3ccccc3)CC2)cc1 | 0.169%
CC1(C)OC(=O)C2=C(C[C@@H](C3CCCC3)O[C@@H]2c2ccc(Cl)cc2)O1 | -0.0095%
C[C@H]1CN([C@@H](C)CO)C(=O)c2cccc(NC(=O)c3cnccn3)c2O[C@H]1CN(C)C(=O)Nc1ccccc1 | 0.886%
CC(C)(C)OC(=O)N[C@H](C(=O)OC(C)(C)C)c1ccc(Br)cc1 | 0.0795%
O=C(NN=Cc1ccco1)C(=O)Nc1ccc(Cl)c([N+](=O)[O-])c1 | -0.0805%
CO[C@H]1CN(C)C(=O)c2cc(NC(=O)C3CCOCC3)ccc2OC[C@@H](C)N(Cc2cccnc2)C[C@@H]1C | -0.0535%
O=S(=O)(NCCCN1CCOCC1)c1ccc(F)c(Cl)c1 | 82.5% (active)
CCCN1C[C@@H](C)[C@@H](OC)CN(C)C(=O)c2cc(NC(=O)CC(F)(F)F)ccc2OC[C@H]1C | 0.11%
Cc1cccc(NC(=O)CSc2nc3[nH]ncc3c(=O)[nH]2)c1 | -0.483%
CC1CC(=O)Nc2ccccc2N1S(=O)(=O)c1cccs1 (stereo not drawn) | 28.3% (active)
Cc1ccc(C)c(NC(=O)CN(C)C(=O)COc2ccc3ccccc3c2)c1 | -0.121%
O=C(N[C@H]1C=C[C@@H](CC(=O)N2CCc3ccccc3C2)O[C@@H]1CO)C1CCOCC1 | -0.136%
N#C[C@@H]1[C@@H](c2ccc(-c3ccccc3F)cc2)[C@@H](CO)N1C(=O)c1ccccn1 | 0.692%

SMILES | activation
COc1ccc2c3c(n(C)c2c1)[C@@H](CO)N(C(=O)c1cnccn1)CC31CCN(C(C)=O)CC1 | -0.0775%
Cc1ccccc1-c1csc(C(O)c2cccc(Cl)c2)n1 (stereo not drawn) | 0.0645%
Cc1cc(N2CCN(C(=O)OC(C)(C)C)C[C@H]2C)ccc1N1CCN(Cc2ccccc2)[C@H](C)C1 | 0.115%
CCCCCCN1C[C@H](O)[C@@H](n2cc(C3CC3)nn2)C[C@@H]1c1ccc(Cl)cc1 | -0.106%
Cn1c(Nc2ccc(F)cc2)nc2cc(-c3ccsc3)sc2c1=O | 0.0175%
CC1CC(=O)Nc2ccccc2N1C(=O)COc1ccc2cc(Br)ccc2c1 (stereo not drawn) | 0.0775%
CCOC(=O)C1C(C)C(C(C)(C)C)N(S(=O)(=O)c2ccc(C)cc2)C1c1ccccc1 (stereo not drawn) | -0.306%
Cc1noc(C)c1NC(=O)Nc1ccc2c(c1)CC(=O)N([C@@H](C)CO)C[C@@H](C)[C@@H](CN(C)Cc1ccc(Cl)c(Cl)c1)O2 | 449% (active)
COc1ccc(NC(=O)C(c2ccncc2)n2c(=O)c(-c3cc4ccccc4[nH]3)nc3ccccc32)cc1 (stereo not drawn) | 0.124%
Cc1noc(C)c1NC(=O)Nc1ccc2c(c1)C(=O)N([C@@H](C)CO)C[C@H](C)[C@H](CN(C)S(=O)(=O)c1ccc(Cl)cc1)O2 | -0.247%
CCOC(=O)C1CCN(C(=O)c2ccc3c(=O)n4nc(Nc5ccccc5CC)sc4nc3c2)CC1 | -0.0345%
CSc1ccc(CN2CCC2(C)C(=O)NCc2ccccc2Br)cc1 (stereo not drawn) | -0.129%
CN1C(=O)c2cc(NC(=O)C3CCC3)ccc2OC[C@@H]2O[C@@H](CC(=O)NCc3ccccc3F)CC[C@@H]21 | -0.028%
O=C(NC[C@H]1[C@@H](c2ccccc2)[C@H](CO)N1CC1CC1)c1cccnc1 | 0.036%
Cc1cc2ccccc2n1CCNC(=O)COc1ccc2ccccc2c1 | 51.8% (active)
COCCn1c(SCC(=O)c2[nH]c(C)c(C(C)=O)c2C)nc2ccccc2c1=O | -0.059%
C[C@H](CO)N1C[C@H](C)[C@@H](CN(C)Cc2ccc(C(=O)O)cc2)Oc2ccc(NC(=O)Cn3cnnn3)cc2CC1=O | 2.12%
C=CCC[C@H](CCCCC)OC(=O)/C=C/[C@H](O)[C@@H](O)C[C@@H](O)CC=C | -5.32%
C[C@H](CO)N1C[C@H](C)[C@H](CN(C)S(=O)(=O)c2ccccc2)Oc2c(NC(=O)Nc3ccccc3)cccc2C1=O | 392% (active)
O=C(NC(=S)Nc1ncccn1)c1ccccc1Br | -0.09%
Cc1c(C(=O)Nc2cccc(-c3nnc4n3CCCCC4)c2)oc2ccccc12 | -1.41%
CO[C@H]1CN(C)C(=O)c2cc(NC(=O)c3cc(C)on3)ccc2OC[C@@H](C)N(C(C)=O)C[C@H]1C | -0.127%
C[C@@H]1CN([C@H](C)CO)C(=O)Cc2cc(NC(=O)Nc3ccccc3)ccc2O[C@H]1CN(C)Cc1ccc(Cl)c(Cl)c1 | 0.392%
Cc1ccccc1NC(=O)c1cc(S(=O)(=O)Nc2cccc(C(=O)O)c2)ccc1Cl | 65.6% (active)
